The EternaBench riboswitch data

Tested on: MS2 coat protein
Experiment: apparent Kd, MS2 coat protein; higher = weaker binding; RNA-MaP array
Summary of the method: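 Designed RNAs were transcribed on an Illumina sequencing chip from sequenced DNA templates. They were incubated at room temperature with fluorescently labeled MS2 coat protein at 1.5 nM to 3 μM, for 0.8–1.5 h at the lowest to 10–20 min at the highest concentrations, in Tris-HCl pH 7.5 buffer with KCl, MgCl2, BSA, DTT, tRNA and Tween20, with or without input ligand. Apparent Kd is the median of per-cluster binding-curve fits. Designs measured on fewer than 10 clusters were excluded.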

[1] = designed as: OFF switch for flavin mononucleotide, no ligand
[2] = ligand present: flavin mononucleotide, designed as: OFF switch for flavin mononucleotide
[3] = designed as: ON switch for flavin mononucleotide, no ligand
[4] = ligand present: flavin mononucleotide, designed as: ON switch for flavin mononucleotide
[5] = designed as: OFF switch for theophylline, no ligand
[6] = ligand present: theophylline, designed as: OFF switch for theophylline

Row | Sequence | apparent Kd [1] [nM] | apparent Kd [2] [nM] | other results
1 | ACCUACGUAGGAUAUACGCAUCGUGGACCGCAUGCCCGUGCACAUGAGGAUCACCCAUGUAGAAGGACGUACGC | 17.1 | 22.6 | –
2 | CUUAUCAUAGGAUAUACAUGAGGAUCACCCAUGUAGUAGCAUAUAUAUAGUUUCCCAAGUAGAAGGAUGUACAC | 9.43 | 7.9 | –
3 | GGACAUUGUCCUAUUCACAUGAGGAUCACCCAUGUCACAACUAGAAGGGAGCGAUAACAAUUUCCUCAGGAUAUAGUUCGCGGC | – | – | apparent Kd [3]: 28.2 nM; apparent Kd [4]: 24.7 nM
4 | AAUGAUGCGAUCUACAGUCGAGGAUUCGAUACCAGCAACGGGCGUUGCCCUUGGCAGCGAGCUACAUGAGGAUCACCCAUGUUAC | – | – | apparent Kd [5]: 19.9 nM; apparent Kd [6]: 34.7 nM
5 | GUAUGCCACAGGGACAUGAGGAUCACCCAUGUAAAUACGGAUAGAAGGCGACGAGCGUAGCUCUUCGAGGAUAUAUGCUUUUUG | 31.5 | 34.2 | –
6 | UAGUUGCAUACAUGAGGAUCACCCAUGUUUUAAUGGGUAACUAGAAGGUGUUGACGUUGGCUAAACAAGGAUAUAGUUCGUGCU | 43.3 | 46.5 | –
7 | AAAAGCAGGGUCAGGAUAUAGGGUUCACUGUUGGCCUAGAAGGGACAUGAGGAUCACCCAUGUAUAGUAGUGGG | 347 | 262 | –
8 | AAAAGUACAGGAUAUACAUGAGGAUCACCCAUGUCAGAAUAUAAUGAUAAGAAACUGAGUAGAAGGGUAACGAG | 28.6 | 20.3 | –
9 | AUAAUAGUAGGAUAUACAUGAGGAUCACCCAUGUGACCGCUCAAAGAUAGCGAUGCUCGUAGAAGGACUGUGGA | 21.3 | 21.8 | –
10 | CUACGGACGGAAGGAUAUAUACGGGUGCCCAGUAUAGAAGGUCCAUACAUGAGGAUCACCCAUGUCAUUAAACCUACGGAGGAG | – | – | apparent Kd [3]: 145 nM; apparent Kd [4]: 80.6 nM
11 | AGAAGACAUGAGGAUCACCCAUGUGAGGAUAUUACACUAGAAAACAGCCGCGUCUCGGUAAGAAGGCACUAUGG | 33.9 | 36.6 | –
12 | GGUAUGUCAGGAUAUUAAUGGUCAGUAACGGAACAGAGGAGUAAGAAGGGACAUGAGGAUCACCCAUGUAUUCG | 17.1 | 16.4 | –
13 | UCUGGUAUGACGGCCGCCACUAGAUCGUGAGAAGCCUGCAUACAUGAGGAUCACCCAUGUCUCACUAGGACCGGGUCAUUCCAAU | – | – | apparent Kd (designed as: ON switch for tryptophan, no ligand): 66.1 nM; apparent Kd (ligand present: tryptophan, designed as: ON switch for tryptophan): 22.3 nM
14 | CCCAAUUUCCGAGAUAUGGGUCCAACUAAACGAGGACCGGUACGGCCGCCACUCGACUACAAACAUGAGGAUCACCCAUGUAAAG | – | – | apparent Kd (designed as: OFF switch for tryptophan, no ligand): 17 nM; apparent Kd (ligand present: tryptophan, designed as: OFF switch for tryptophan): 17.4 nM
15 | CUGUUCGUAGGAUAUACUGAAACACGGGACAUUCUGAUUAGACAUGAGGAUCACCCAUGUAGAAGGACGCACGU | 17.4 | 16.9 | –
16 | ACAGGACUAGUAGGAUAUGCGCCGGUAGUACCCGCAGAAGGACUUUCACGGGUUAUUGUCACAUGAGGAUCACCCAUGUGAGGG | 13.2 | 13 | –
17 | CUGACGUAGGAAGAUAUCUGGAACAAGGAUACCAGUAAACCAACAUACCCUUGGCAGCCUAAAACAUGAGGAUCACCCAUGUAAU | – | – | apparent Kd [5]: 12.4 nM; apparent Kd [6]: 14.6 nM
18 | GCUUUAUUCUAGAAGGCUUAUCAUGCAUAAUGUCUAGAAGUUCAGACAUGAGGAUCACCCAUGUAAGAGGAUAUAGCGUAAAGU | 26.9 | 31.3 | –
19 | GCUGAUCAACCCUAGGAUAUCACCCAUACCACAUGAGGAUCACCCAUGUCGGGUUGCUAUGUGGCUGAGAAGGAGGUGCACUAUAC | – | – | apparent Kd [3]: 23 nM; apparent Kd [4]: 8.76 nM
20 | AAGAGUGUGAGAGGAUAUGCUUACCCAUAUCACAUGAGGAUCACCCAUGUCGGCGAUUGUAUUAUGCAGAAGGCUCAAGGACUC | – | – | apparent Kd [3]: 18.3 nM; apparent Kd [4]: 9.8 nM
21 | GGGCGCCGAGGAUAUCACAGGAGUAACAUGAGGAUCACCCAUGUAUCAGUGGGCGUAAUAUGAGAAGGCGGUGGUU | 85.5 | 43.5 | –
22 | AUCGUGCCAAGAGGAUAUCACCAUUCAAUACCCACAUGAGGAUCACCCAUGUAUGCAGUGUUCCGUGAGAAGGCUUGCAUACCA | – | – | apparent Kd [3]: 113 nM; apparent Kd [4]: 19.4 nM
23 | AUCAGUGGCUAGGAUAUGUUAGUCAGAUAUACAACAGAAGGAGCGACAUGAGGAUCACCCAUGUUACAGUGGAG | 13 | 22.2 | –
